PubChem BioAssay AID504383 (The Scripps Research Institute Molecular Screening Center, 2011)
The whole screen tested about 2,500 compounds, of which about 1,200 (48%) were called active.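 How the source made its calls: active means mean activation above the low control average plus 3 SD, as set in the primary screen (cut at about 12% in these data); inactive means the rest.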 The set was probably picked from earlier hits. The list shows a part of the results.

The compounds below were run against Troponin I, cardiac muscle (Homo sapiens) + Troponin T, cardiac muscle (Homo sapiens) + Troponin C, slow skeletal and cardiac muscles (Homo sapiens) (UniProt P19429+P45379+P63316) (assay: cardiac RTF calcium sensitivity activators, confirmation, biochemical, IANBD-TnC fluorescence, triplicate (AID 504383;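 further: 0% = DMSO at 0.472 mM calcium and 100% = DMSO at 2.9 mM calcium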)). Conditions: IANBD-labeled cardiac RTF, Ca2+ sensitivity fluorescence; at 7.2 µM; hits give high values; scaled from EC20 to saturating calcium; tested at EC20 calcium, 0.472 mM.
How it was run: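 Assay system: labelled regulated thin filaments / Timing: 15 min at 25 °C / Detection: fluorescence intensity of labelled filaments / Measure: fluorescence gain scaled between EC20 and EC100 calcium controls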

Compound	activation
CCN1C(=O)/C(=C\C=C2/C=CC=CN2CC)SC1=S	431% (active)
N#C/C(=C\c1ccc(N2CCOCC2)o1)c1nc2ccccc2[nH]1	29.6% (active)
Cc1ccc2[nH]cc(/C=C/c3cc[n+](C)cc3)c2c1	6.68% (inactive)
COc1ccc(S(=O)(=O)N2CN(Cc3ccco3)c3nc4ccccc4nc32)cc1	127% (active)
COc1cccc2c1C(=O)c1c(O)c3c(c(O)c1C2=O)CC(O)(C(=O)CO)CC3OC1CC(N(C)C)C(O)C(C)O1 (stereo not given)	211% (active)
COc1ccc(/C=N/NC(=O)C(Cc2c[nH]c3ccccc23)NC(=O)OCC(C)C)cc1[N+](=O)[O-] (stereo not given)	7.99% (inactive)
COc1ccc2c3c(cccc13)C(=O)CC2	18.7% (active)
NC(=O)N/N=C/c1ccc(N2CCOCC2)s1	3.82% (inactive)
Cc1ccc(-c2nc3ncccn3c2Nc2ccc3c(c2)OCCO3)o1	230% (active)
O=C(NCc1ccco1)C1CC(c2c(Cl)cccc2Cl)=NO1 (stereo not given)	0.26% (inactive)
CCOC(=O)C(C#N)C(c1cccnc1)c1c(C)[nH][nH]c1=O (stereo not given)	5.64% (inactive)
N#C/C(=C\c1ccc(N2CCCCC2)o1)C(=O)Nc1cccc(Br)c1	5.9% (inactive)
O=C1NC2=C(C(=O)CCC2)C(c2ccccc2Cl)N1 (stereo not given)	10.3% (inactive)
CCOC(=O)c1c(C(C)(C)C)oc2ccc(OCC#N)cc12	8.86% (inactive)
CCCCCCCCOc1ccc(C2OC34CCCCC3C(C#N)(C#N)C2(C#N)C(=N)O4)cc1 (stereo not given)	17.2% (active)
COc1ccc(/C=N/NC(=O)c2cccc([N+](=O)[O-])c2)cc1O	15.3% (active)
CN1CCN(CCOc2ccc(Cc3ccccc3)cc2)CC1	9.76% (inactive)
CCN(CC)c1ccc2cc(NC(=O)CCC(=O)O)c(=O)oc2c1	4.16% (inactive)
CC(=O)Nc1ccc(N2C(=O)c3cccc4c(O)ccc(c34)C2=O)cc1	2.36% (inactive)
CCN(CC)S(=O)(=O)c1ccc2[nH]c(=O)[nH]c2c1	15.6% (active)
CC(C)(C)NC(=O)NC(=O)Cn1ccsc1=N	135% (active)
CS(=O)(=O)Nc1ccc(C2=NN(C(=O)CCCC(=O)O)C(c3cccs3)C2)cc1 (stereo not given)	61.2% (active)

Compound	activation
CC(C)NC(=S)N/N=C/c1sc(N2CCCCC2)nc1-c1cccs1	11.2% (inactive)
O=C(CC1CCCC1)N1CCN(S(=O)(=O)c2ccccc2)CC1	3.96% (inactive)
Cc1ccc(/C=C2/NC(=O)N(Cc3ccccc3)C2=O)s1	2.28% (inactive)
CCN(CC)c1ccc(/C=C(\C#N)C(N)=S)cc1	45.5% (active)
O=c1cc(-c2ccccc2)oc2ccc(Br)cc12	6.06% (inactive)
C[C@H]1CN([C@@H](C)CO)C(=O)Cc2cc(NC(=O)CCC(F)(F)F)ccc2O[C@H]1CN(C)S(C)(=O)=O	15.4% (active)
CCN(CC)c1ccc(/C=c2/sc3nnc(-c4ccccc4C)n3c2=O)cc1	12% (active)
CC1(C)C([N+](=O)[O-])C(c2ccc(F)cc2)NC(c2ccc(F)cc2)C1[N+](=O)[O-] (stereo not given)	1.97% (inactive)
O=C(COC(=O)C1CCCCC1)Nc1ccc([N+](=O)[O-])cc1	82.4% (active)
COc1ccc(-n2nc3c(N4CCC(C(=O)NCc5ccco5)CC4)nnc(C)c3c2C)cc1	4.51% (inactive)
CCc1ccc2c(c1)C(NC(C)=O)C(=O)N2CC (stereo not given)	6.29% (inactive)
Cn1c(=O)c(NC2CCCCC2)c2c3c(cccc31)C(=O)c1ccccc1-2	9.43% (inactive)
O=C(CSCc1c(F)cccc1Cl)Nc1ccccc1C(=O)N1CCOCC1	11.5% (inactive)
Cc1ccc(C2NC(=O)c3c(sc4c3CCN(C)C4)N2)s1 (stereo not given)	5.94% (inactive)
N#C/C(=C\c1ccccn1)c1nc2ccccc2s1	14.5% (active)
CC(C)(C)NC(=O)[C@@H]1CN(Cc2cccnc2)CCN1C[C@@H](O)C[C@@H](Cc1ccccc1)C(=O)N[C@H]1c2ccccc2C[C@H]1O	158% (active)
CCOC(=O)C(C)Sc1nnc(Cc2cc(=O)[nH]c(=O)[nH]2)n1-c1ccc(Cl)cc1 (stereo not given)	10.2% (inactive)
CCSC1=NSC2=NC(=O)/C(=C\c3coc4ccccc4c3=O)C(=N)N12	74.7% (active)
COC(=O)C1=COC(C)C2CN3CCc4c([nH]c5ccccc45)C3CC12 (stereo not given)	12.5% (active)
O=C(C1=C[C@@H](c2ccc(Br)cc2)C[C@@H](OCc2ccc(CO)cc2)O1)N1CCN(Cc2ccc3c(c2)OCO3)CC1	4.22% (inactive)
O=C(Nc1ccc2c(c1)OCO2)c1ccc2c(c1)OCO2	16.1% (active)
CCOc1cc(N2CCOCC2)c(OCC)cc1NC(=O)CCS(=O)(=O)c1ccc(Cl)cc1	72% (active)

Compound	activation
COc1ccc(/C=C/C=C2\N=C(SC)SC2=O)cc1	6.95% (inactive)
Cc1cc(/C=C2\SC(=S)N(Cc3ccco3)C2=O)c(C)n1-c1ccccc1	17.4% (active)
Cc1ccc(SCC(=O)c2sc(-c3ccccc3)nc2C)cc1	35.4% (active)
Cc1cc(Cl)ccc1OCC(=O)NCCOc1nc(N2CCOCC2)nc(N2CCOCC2)n1	6.88% (inactive)
CC1CCN(c2ccc3c(c2)S(=O)(=O)c2cccc(C(=O)NC4CCCCC4)c2C3=O)CC1	1.22% (inactive)
O=C(CSc1nnc(COc2ccccc2)o1)N1CCN(c2ccccc2)CC1	55.2% (active)
COc1ccc2c(n1)Sc1nc3ccccc3nc1N2	6.52% (inactive)
CC(=O)Nc1ccccc1	6.06% (inactive)
CN(CC(=O)NCc1ccc(Cl)cc1)S(=O)(=O)c1cccc2cccnc12	12.1% (active)
N#CC1CC(c2ccc([N+](=O)[O-])cc2)=NN1c1ccc([N+](=O)[O-])cc1 (stereo not given)	6.69% (inactive)
CSc1nnc(N(CCC#N)CCC#N)s1	35.1% (active)
COc1cc(NC(=O)CSc2ccccc2)c(C(=O)O)cc1OC	23.2% (active)
CC(C)Sc1nc2ccc(Br)cc2[nH]1	56.5% (active)
Cc1cc(C)n(-c2ccc([N+](=O)[O-])cc2-c2nn[nH]n2)n1	7.13% (inactive)
Cc1ccc2c(c1)N(CC(=O)N1CCCc3ccccc31)C(=O)C(C)O2 (stereo not given)	21.6% (active)
Cc1ccccc1C(=O)NCCCc1ccccc1	0.23% (inactive)
CCc1ccc(C(=O)NNc2cc(Cl)ccc2Cl)cc1	16.7% (active)
CC/C(=C/c1sc2ccccc2[n+]1CC)SC	2.73% (inactive)
CC(Sc1nnc(NCc2ccccc2)s1)C(=O)Nc1ccc2c(c1)C(=O)c1ccccc1C2=O (stereo not given)	137% (active)
CCN(CC)c1ccc2cc(S(=O)(=O)c3ccc(C)cc3)c(=O)oc2c1	32.5% (active)
COc1ccc(C(=O)N/N=C/c2sc3ccccc3c2O)cc1	14.3% (active)
